Experiment [1] deals with T1, D(3) dopamine receptor (Homo sapiens, UniProt P35462). Put plainly: Agonist activity at human D3 receptor stably expressed in HEK293T cells co-expressing ElucN-betaarr2 hD3R-ElucC by beta-arrestin2 recruitment assay. Type of experiment: functional, cell-based. Background: Recruitment of arrestin is a read-out of receptor activation apart from second messengers.
The target of experiment [2] is Histamine H1 receptor (Homo sapiens, UniProt P35367).
For experiment [3], the target named is T2, Histamine H2 receptor (Cavia porcellus, UniProt P47747). The experiment can be described thus: Agonist activity at guinea pig histamine H2 receptor stably transfected in HEK293T cells co-expressing NlucN-mGs/gpH2R-NlucC by mini-G protein recruitment assay. Type of experiment: functional, cell-based.
Experiment [4] has as its target T3, Histamine H2 receptor (Homo sapiens, UniProt P25021). Put plainly: Agonist activity at human histamine H2 receptor stably expressed in HEK293T cells co-expressing NlucN-mGs/hH2R-NlucC assessed as induction of mini-Gs protein recruitment using furimazine as substrate measured for 45 mins by luminescence assay.
Experiment [5] deals with Histamine H3 receptor (Homo sapiens, UniProt Q9Y5N1). The experiment can be described thus: Displacement of [3H]UR-PI294 from human histamine H3 receptor stably expressed in baculovirus infected Sf9 cell membrane co-expressing G-alphai2 and G-beta1gamma2 incubated for 60 mins by scintillation counting analysis. Type of experiment: cell membranes. A digest of the protocol:
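hH3R + Gαi2 + Gβ1γ2 expressed in Sf9 membranes. […] Mean ± SEM from N independent experiments in triplicate.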
For orientation: Displacement assays read how much labelled ligand stays bound in the presence of the test substance.

Experiment [6] concerns the target T1, D(3) dopamine receptor. The experiment can be described thus: Displacement of [3H]N-methylspiperone from human D3 receptor stably expressed in HEK293T cells co-expressing luciferase and CEK incubated for 140 mins by radioligand competition binding based assay. Type of experiment: cell-based.
The target of experiment [7] is Histamine H4 receptor (Homo sapiens, UniProt Q9H3N8).
In experiment [8] the target is T4, D(2) dopamine receptor (Homo sapiens, UniProt P14416). Type of experiment: functional, cell-based, HEK293T.
In experiment [9] the target is T2, Histamine H2 receptor. The experiment can be described thus: Agonist activity at histamine H2 receptor in spontaneous beating guinea pig right atrium assessed as increase in heart beat. Type of experiment: functional, tissue-based, Right cardiac atrium.
Experiment [10] has as its target T3, Histamine H2 receptor. The experiment can be described thus: Displacement of [3H]UR-DE257 from human histamine H2 receptor stably expressed in baculovirus infected Sf9 cell membrane co-expressing RG-Salpha S incubated for 60 mins by scintillation counting analysis. The format is cell membranes.
Experiment [11] concerns the target Histamine H2 receptor (Cavia porcellus) (UniProt P47747). The experiment can be described thus: Agonist activity at guinea pig histamine H2 receptor stably transfected in HEK293T cells co-expressing NlucN-mGs/gpH2R-NlucC assessed as maximum efficacy at 100 uM by mini-G protein recruitment assay relative to histamine. The format is functional, cell-based.
Experiment [12] deals with T3, Histamine H2 receptor. Put plainly: Agonist activity at human histamine H2 receptor stably expressed in HEK293T cells co-expressing ARRB2 incubated for 60 mins by beta-arrestin2 recruitment assay. The format is functional, cell-based.
Experiment [13] has as its target Histamine H2 receptor (Cavia porcellus) (UniProt P47747). The experiment can be described thus: Agonist activity at histamine H2 receptor in spontaneous beating guinea pig right atrium assessed as increase in heart beat at 30 uM relative to histamine. The format is functional, tissue-based. The following applies: Right cardiac atrium.
Experiment [14] concerns the target T4, D(2) dopamine receptor. The experiment can be described thus: Displacement of [3H]N-methylspiperone from human D2 long receptor stably expressed in HEK293T cells co-expressing luciferase and CEK incubated for 140 mins by radioligand competition binding based assay. The format is cell-based.
Experiment [15] has as its target T3, Histamine H2 receptor. The experiment can be described thus: Agonist activity at human histamine H2 receptor stably expressed in baculovirus infected Sf9 cell membrane co-expressing RG-Salpha S incubated for 90 mins by [35S]GTPgammaS binding based liquid scintillation counting method. Type of experiment: functional, cell membranes. (GTPγS resists hydrolysis and so accumulates on activated G proteins.)

Chain of Histamine H1 receptor (P35367 whole entry): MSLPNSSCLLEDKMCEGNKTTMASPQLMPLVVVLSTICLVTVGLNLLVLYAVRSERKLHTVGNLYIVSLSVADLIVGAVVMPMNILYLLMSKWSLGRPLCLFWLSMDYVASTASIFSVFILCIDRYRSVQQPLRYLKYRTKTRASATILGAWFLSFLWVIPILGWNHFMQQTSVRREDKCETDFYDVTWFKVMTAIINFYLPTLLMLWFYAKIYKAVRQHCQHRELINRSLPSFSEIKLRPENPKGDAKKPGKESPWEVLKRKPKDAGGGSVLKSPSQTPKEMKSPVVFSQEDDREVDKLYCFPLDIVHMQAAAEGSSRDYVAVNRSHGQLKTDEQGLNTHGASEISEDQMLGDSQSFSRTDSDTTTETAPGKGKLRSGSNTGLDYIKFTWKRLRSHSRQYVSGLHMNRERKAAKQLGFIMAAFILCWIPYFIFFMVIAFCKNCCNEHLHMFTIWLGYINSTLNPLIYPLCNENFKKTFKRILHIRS
Chain of Histamine H2 receptor (Cavia porcellus) (P47747 whole entry): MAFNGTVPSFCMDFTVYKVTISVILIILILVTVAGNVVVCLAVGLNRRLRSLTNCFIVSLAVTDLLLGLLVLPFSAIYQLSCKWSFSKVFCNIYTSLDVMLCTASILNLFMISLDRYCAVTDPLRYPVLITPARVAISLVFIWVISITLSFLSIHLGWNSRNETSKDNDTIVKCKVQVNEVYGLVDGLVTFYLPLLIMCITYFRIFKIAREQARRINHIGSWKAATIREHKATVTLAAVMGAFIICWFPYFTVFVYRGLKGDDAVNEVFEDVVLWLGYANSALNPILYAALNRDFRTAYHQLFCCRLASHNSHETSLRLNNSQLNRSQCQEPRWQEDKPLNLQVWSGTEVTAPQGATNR
T2 sequence (P47747 whole entry): as above
Chain of Histamine H3 receptor (Q9Y5N1 whole entry): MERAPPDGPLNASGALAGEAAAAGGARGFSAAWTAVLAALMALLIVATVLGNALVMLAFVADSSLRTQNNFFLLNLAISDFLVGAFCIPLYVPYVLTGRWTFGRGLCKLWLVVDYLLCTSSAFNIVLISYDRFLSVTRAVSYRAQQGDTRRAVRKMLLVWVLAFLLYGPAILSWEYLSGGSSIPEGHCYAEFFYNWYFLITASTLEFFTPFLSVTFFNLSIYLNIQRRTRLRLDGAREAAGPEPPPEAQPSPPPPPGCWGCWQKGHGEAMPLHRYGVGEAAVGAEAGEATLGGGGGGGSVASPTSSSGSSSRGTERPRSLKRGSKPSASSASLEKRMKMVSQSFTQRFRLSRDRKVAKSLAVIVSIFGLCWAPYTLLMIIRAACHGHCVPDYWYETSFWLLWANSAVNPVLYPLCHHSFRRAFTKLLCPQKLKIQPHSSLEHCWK
T1 sequence (P35462 whole entry): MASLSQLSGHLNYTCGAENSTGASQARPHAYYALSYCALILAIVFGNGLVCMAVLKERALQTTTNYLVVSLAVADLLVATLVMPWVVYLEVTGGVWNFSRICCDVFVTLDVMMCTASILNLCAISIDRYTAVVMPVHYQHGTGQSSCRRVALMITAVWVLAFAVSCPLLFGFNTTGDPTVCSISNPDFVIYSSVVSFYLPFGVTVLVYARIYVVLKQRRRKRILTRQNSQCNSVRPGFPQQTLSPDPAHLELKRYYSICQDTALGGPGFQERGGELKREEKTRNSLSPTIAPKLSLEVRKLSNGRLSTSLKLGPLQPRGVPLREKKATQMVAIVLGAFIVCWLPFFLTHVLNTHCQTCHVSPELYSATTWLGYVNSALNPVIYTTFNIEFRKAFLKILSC
T4 sequence (P14416 whole entry): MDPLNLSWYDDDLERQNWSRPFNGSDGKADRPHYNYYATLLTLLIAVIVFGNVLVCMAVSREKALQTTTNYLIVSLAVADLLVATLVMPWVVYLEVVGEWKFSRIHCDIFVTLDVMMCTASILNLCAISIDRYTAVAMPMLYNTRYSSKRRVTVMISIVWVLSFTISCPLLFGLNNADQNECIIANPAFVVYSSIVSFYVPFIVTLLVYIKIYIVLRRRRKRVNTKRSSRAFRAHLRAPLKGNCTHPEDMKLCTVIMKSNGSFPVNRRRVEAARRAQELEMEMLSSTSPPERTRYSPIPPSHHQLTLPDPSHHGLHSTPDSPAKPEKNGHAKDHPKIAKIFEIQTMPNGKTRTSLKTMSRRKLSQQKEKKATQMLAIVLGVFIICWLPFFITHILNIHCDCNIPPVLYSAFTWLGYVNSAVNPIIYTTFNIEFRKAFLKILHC
T3 sequence (P25021 whole entry): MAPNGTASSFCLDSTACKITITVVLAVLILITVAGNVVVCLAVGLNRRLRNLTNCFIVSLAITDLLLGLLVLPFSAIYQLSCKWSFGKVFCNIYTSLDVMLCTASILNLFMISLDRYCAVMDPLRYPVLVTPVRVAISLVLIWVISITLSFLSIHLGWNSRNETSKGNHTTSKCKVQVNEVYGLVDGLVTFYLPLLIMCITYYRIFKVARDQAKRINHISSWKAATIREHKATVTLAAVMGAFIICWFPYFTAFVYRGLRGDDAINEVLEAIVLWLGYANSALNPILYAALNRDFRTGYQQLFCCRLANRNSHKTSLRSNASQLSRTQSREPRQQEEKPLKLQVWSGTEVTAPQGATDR
Chain of Histamine H4 receptor (Q9H3N8 whole entry): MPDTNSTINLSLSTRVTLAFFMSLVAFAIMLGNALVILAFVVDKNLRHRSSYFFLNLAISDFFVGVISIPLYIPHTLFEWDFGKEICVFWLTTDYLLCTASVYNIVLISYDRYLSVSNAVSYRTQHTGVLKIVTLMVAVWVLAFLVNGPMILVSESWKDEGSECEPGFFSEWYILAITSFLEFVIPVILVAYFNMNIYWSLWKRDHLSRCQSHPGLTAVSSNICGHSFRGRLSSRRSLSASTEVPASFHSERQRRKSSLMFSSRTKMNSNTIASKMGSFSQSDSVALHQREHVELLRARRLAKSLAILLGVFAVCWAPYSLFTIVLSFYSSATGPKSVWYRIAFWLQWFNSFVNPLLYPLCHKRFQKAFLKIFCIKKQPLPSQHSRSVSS

Usually EC50 stands for the concentration giving half of the maximal effect. What is called Kd is the constant that tells how readily two partners part at equilibrium. A higher Kd goes with lower affinity. Usually Ki stands for a measure of affinity in units of concentration, obtained from inhibition or displacement. A lower Ki goes with a stronger hold on the target. Usually Emax stands for the greatest response seen or fitted, relative to the assay's reference. In the case of `C[C@@H](NC(=O)/N=C(\N)NCCCc1nnc(N)s1)c1ccccc1`, the concentration giving a half-maximal response (EC50) in experiment [1] was 1070 nM; in [3] it was 25.1 nM; in experiment [4], 20 nM; in experiment [8] it was above 10000 nM; in [9], 2.88 nM; in [12], 282 nM. Besides, the values for the equilibrium dissociation constant (Kd) in experiment [2] and in [7] were 4.5 nM and 16 nM, respectively. Further, the Ki is above 10000 nM in [2]; above 10000 nM in [5]; 3240 nM in experiment [6]; above 10000 nM in experiment [7]; 12.9 nM in experiment [10]; above 10000 nM in [14]. The Emax in experiment [11] is 90%; in experiment [13], 98%.
For the compound `CC(NC(=O)/N=C(\N)NCCCc1nnc(N)s1)c1cccc(F)c1` (configuration not stated), the EC50 was 1910 nM in experiment [1]; 6.92 nM in experiment [3]; 8.13 nM in experiment [4]; above 10000 nM in experiment [8]; 0.912 nM in experiment [9]; 75.9 nM in [12]. In addition, the figures for the Kd in experiment [2] and in [7] were 4.5 nM and 16 nM, respectively. For the same compound, the inhibitory constant (Ki) in experiment [2] is 10500 nM; in [5], above 10000 nM; in experiment [6], 661 nM; in experiment [7], above 10000 nM; in experiment [10], 8.13 nM; in experiment [14] it was above 10000 nM. In addition, the Emax in [11] is 93%; in experiment [13], 110%.
`CCCCCCNC(=O)/N=C(\N)NCCCc1nnc(N)s1`: the EC50 was 813 nM in experiment [1]; 2.29 nM in [3]; 6.03 nM in experiment [4]; above 10000 nM in experiment [8]; 4.79 nM in experiment [9]; 1070 nM in experiment [12]. In addition, the dissociation constant Kd in [2] worked out at 4.5 nM; in experiment [7] it was 16 nM. For the same compound, the inhibition constant (Ki) in experiment [2] is 5010 nM; in experiment [5], above 10000 nM; in [6], 589 nM; in [7], above 10000 nM; in experiment [10], 5.13 nM; in experiment [14], above 10000 nM. For the same compound, the maximal response (Emax) in experiment [11] came out at 96%; in experiment [13] it was 106%.
Take `CC(CNC(=O)/N=C(\N)NCCCc1nnc(N)s1)C1CCCCC1` (configuration not stated): the half-maximal effective concentration (EC50) in experiment [1] was 1350 nM; in experiment [15], 13.2 nM; in experiment [4], 10.7 nM; in [8] it was above 10000 nM; in experiment [12] it was 135 nM. The Kd in [2] came out at 4.5 nM; in experiment [7], 16 nM. Moreover, the inhibitory constant (Ki) was 7410 nM in experiment [2]; 2750 nM in experiment [5]; 234 nM in [6]; 12600 nM in experiment [7]; 19.5 nM in experiment [10]; 1620 nM in experiment [14].
As for `N/C(=N\C(=O)NCCCCCCNC(=O)/N=C(\N)NCCCc1nnc(N)s1)NCCCc1nnc(N)s1`, the dissociation constant (Kd) is 4.5 nM in experiment [2] and 16 nM in experiment [7]. The inhibitory constant (Ki) in experiment [2] was 3550 nM; in experiment [5] it was 10000 nM; in [7] it was above 10000 nM; in [10] it was 5.25 nM; in [14] it was 955 nM. Also, the half-maximal effective concentration (EC50) was 34.7 nM in experiment [15], 20 nM in experiment [4], 1120 nM in [8] and 407 nM in experiment [12].
